Calls of active or inactive are those of the source. The rule behind the calls is not given here.
How the values were obtained:
HCT-116 [1] = test: Induction of cell cycle arrest in human HCT116 cells assessed as reduction of G2/M phase at 5 uM after 24 hrs by propidium iodide staining-based flow cytometry (reference value: 24%); format: functional; parameters: scale not given: the % may be the effect or the level left
HepG2 [2] = test: Antiproliferative activity against human HepG2 cells assessed as reduction in cell viability after 72 hrs by MTT assay; format: functional, cell-based; settings: HepG2, 72 h
How it was run: (§1)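 3000 cells/well incubated in triplicate with serial concentrations of compound for 24, 48 or 72 h at 37 °C. MTT (5.0 mg/mL solution) added 3 h before the end. Formazan dissolved in DMSO, absorbance read at 570 and 630 nm. Viability normalised to vehicle control. IC50 from non-linear regression (variable slope), mean ± SD of triplicates.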

[3] = Antiproliferative activity against human PANC1 cells assessed as reduction in cell viability after 48 hrs by MTT assay; format: functional, cell-based; settings: PANC-1, 48 h; how it was run: as §1
HCT-116 [4] = test: Induction of apoptosis in human HCT116 cells assessed as late apoptotic cells at 5 uM after 24 hrs by 7-ADD and caspase 3/7 activity-based flow cytometry (reference value: 1.70%); format: functional
[5] = Antiproliferative activity against human PANC1 cells assessed as reduction in cell viability after 24 hrs by MTT assay; format: functional, cell-based; settings: PANC-1, 24 h; how it was run: as §1
[6] = Antiproliferative activity against human SKOV3 cells assessed as reduction in cell viability after 48 hrs by MTT assay; format: functional, cell-based; settings: SK-OV-3, 48 h; how it was run: as §1
HCT-116 [7] = test: Induction of apoptosis in human HCT116 cells assessed as late apoptotic cells at 10 uM after 24 hrs by 7-ADD and caspase 3/7 activity-based flow cytometry (reference value: 1.70%); format: functional
HCT-116 [8] = test: Induction of apoptosis in human HCT116 cells assessed as late apoptotic cells at 5 uM after 24 hrs by annexin V/7-ADD staining-based flow cytometry (reference value: 1.65%); format: functional
HCT-116 [9] = test: Induction of apoptosis in human HCT116 cells assessed as early apoptotic cells at 2.5 uM after 24 hrs by 7-ADD and caspase 3/7 activity-based flow cytometry (reference value: 2.45%); format: functional
MDA-MB-231 [10] = test: Antiproliferative activity against human MDA-MB-231 cells assessed as reduction in cell viability after 72 hrs by MTT assay; format: functional, cell-based; settings: MDA-MB-231, 72 h; how it was run: as §1
HCT-116 [11] = test: Induction of cell cycle arrest in human HCT116 cells assessed as accumulation at G1 phase at 5 uM after 12 hrs by propidium iodide staining-based flow cytometry (reference value: 35%); format: functional
HCT-116 [12] = test: Induction of ROS generation in human HCT116 cells at 5 uM after 6 hrs by flow cytometry (reference value: 6%); format: functional
HCT-116 [13] = test: Induction of apoptosis in human HCT116 cells assessed as dead cells at 5 uM after 24 hrs by 7-ADD and caspase 3/7 activity-based flow cytometry (reference value: 3.25%); format: functional
RKO [14] = test: Antiproliferative activity against human RKO cells assessed as reduction in cell viability after 24 hrs by MTT assay; format: functional, cell-based; how it was run: as §1
HCT-116 [15] = test: Induction of apoptosis in human HCT116 cells assessed as dead cells at 2.5 uM after 24 hrs by 7-ADD and caspase 3/7 activity-based flow cytometry (reference value: 3.25%); format: functional
HCT-116 [16] = test: Induction of apoptosis in human HCT116 cells assessed as early apoptotic cells at 5 uM after 24 hrs by annexin V/7-ADD staining-based flow cytometry (reference value: 5.20%); format: functional
NCI-H460 [17] = test: Antiproliferative activity against human NCI-H460 cells assessed as reduction in cell viability after 48 hrs by MTT assay; format: functional, cell-based; settings: NCI-H460, 48 h; how it was run: as §1
[18] = Antiproliferative activity against human HCT116 cells assessed as reduction in cell viability after 24 hrs by MTT assay; format: functional, cell-based; settings: HCT-116, 24 h; how it was run: as §1
HCT-116 [19] = test: Induction of cell cycle arrest in human HCT116 cells assessed as accumulation at S phase at 5 uM after 12 hrs by propidium iodide staining-based flow cytometry (reference value: 55%); format: functional
HepG2 [20] = test: Antiproliferative activity against human HepG2 cells assessed as reduction in cell viability after 24 hrs by MTT assay; format: functional, cell-based; settings: HepG2, 24 h; how it was run: as §1
HCT-116 [21] = test: Induction of apoptosis in human HCT116 cells assessed as live cells at 2.5 uM after 24 hrs by 7-ADD and caspase 3/7 activity-based flow cytometry (reference value: 92.60%); format: functional
HT-29 = test: Antiproliferative activity against human HT-29 cells assessed as reduction in cell viability after 48 hrs by MTT assay; format: functional, cell-based; settings: HT-29, 48 h; how it was run: as §1
RKO [22] = test: Antiproliferative activity against human RKO cells assessed as reduction in cell viability after 72 hrs by MTT assay; format: functional, cell-based; how it was run: as §1
MDA-MB-231 [23] = test: Antiproliferative activity against human MDA-MB-231 cells assessed as reduction in cell viability after 48 hrs by MTT assay; format: functional, cell-based; settings: MDA-MB-231, 48 h; how it was run: as §1
HCT-116 [24] = test: Induction of apoptosis in human HCT116 cells assessed as live cells at 2.5 uM after 24 hrs by annexin V/7-ADD staining-based flow cytometry (reference value: 90.05%); format: functional
UACC-903 [25] = test: Potency index, ratio IC50 of selecoxib-1-GSH to IC50 of compound for human UACC-903 cells after 48 and 72 hrs; format: functional
UACC-903 [26] = test: Antiproliferative activity against human UACC-903 cells assessed as reduction in cell viability after 48 hrs by MTT assay; format: functional, cell-based; settings: UACC-903, 48 h; how it was run: as §1
HCT-116 [27] = test: Induction of apoptosis in human HCT116 cells assessed as cleaved PARP level at 1 to 10 uM after 24 hrs by Western blot method; format: functional, cell-based
How it was run: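 HCT116 lysates after 24 h treatment made in RIPA buffer with protease and phosphatase inhibitors. Resolved by SDS-PAGE (4-12%), transferred to PVDF, probed for PARP with β-actin as loading control, detected by ECL.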

[28] = Effect on cell cycle in human HCT116 cells assessed as upregulation of cyclin p21 expression after 24 hrs by Western blot method; format: functional, cell-based; settings: HCT-116
How it was run: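 CRC cells treated at indicated doses for 24 h. Whole-cell lysates made in RIPA buffer with protease and phosphatase inhibitors and cleared at 15,000 rpm for 10 min. Resolved on 4-12% gels, transferred to PVDF, probed for cell-cycle proteins, detected by ECL. Membranes stripped for sequential probing.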

HCT-116 [29] = test: Induction of apoptosis in human HCT116 cells assessed as early apoptotic cells at 5 uM after 24 hrs by 7-ADD and caspase 3/7 activity-based flow cytometry (reference value: 2.45%); format: functional
NCI-H460 [30] = test: Antiproliferative activity against human NCI-H460 cells assessed as reduction in cell viability after 24 hrs by MTT assay; format: functional, cell-based; settings: NCI-H460, 24 h; how it was run: as §1
HCT-116 [31] = test: Induction of apoptosis in human HCT116 cells assessed as dead cells at 2.5 uM after 24 hrs by annexin V/7-ADD staining-based flow cytometry (reference value: 3.10%); format: functional
[32] = Antiproliferative activity against human SKOV3 cells assessed as reduction in cell viability after 24 hrs by MTT assay; format: functional, cell-based; settings: SK-OV-3, 24 h; how it was run: as §1
HCT-116 [33] = test: Induction of cell cycle arrest in human HCT116 cells assessed as accumulation at G2/M phase at 5 uM after 12 hrs by propidium iodide staining-based flow cytometry (reference value: 10%); format: functional

For `CC(=O)Oc1ccccc1C(=O)NCC[Se]C#N`, the Activity (HCT-116 [1]) was 19%, the IC50 (HepG2 [2]) was 4.3 µM and the IC50 [3] was 2.1 µM. For the same molecule, the Activity (HCT-116 [4]) was 32.8%, the IC50 [5] was 12.1 µM and the IC50 [6] was 5.3 µM. The Activity (HCT-116 [7]) was 46.85%, the Activity (HCT-116 [8]) was 31.35% and the Activity (HCT-116 [9]) was 28.45%. The IC50 (MDA-MB-231 [10]) was 6 µM, the Activity (HCT-116 [11]) was 62% and the Activity (HCT-116 [12]) was 13.12%. It also gave an Activity (HCT-116 [13]) of 2.65%, an IC50 (RKO [14]) of 13.3 µM and an Activity (HCT-116 [15]) of 2.1%. For the same molecule, the Activity (HCT-116 [16]) was 36.15%, the IC50 (NCI-H460 [17]) was 2.4 µM and the IC50 [18] was 16.2 µM. It also gave an Activity (HCT-116 [19]) of 14%, an IC50 (HepG2 [20]) of 16 µM and an Activity (HCT-116 [21]) of 60.4%. For the same molecule, the IC50 (HT-29) was 2.1 µM, the IC50 (RKO [22]) was 2.9 µM and the IC50 (MDA-MB-231 [23]) was 5.5 µM. For the same molecule, the Activity (HCT-116 [24]) was 76.8%, the “Ratio IC50” value (UACC-903 [25]) was “>=5” and the IC50 (UACC-903 [26]) was 4 µM. The Activity (HCT-116 [27]) was “Active”, the Activity [28] was “Dose-dependent effect” and the Activity (HCT-116 [29]) was 44%. For the same molecule, the IC50 (NCI-H460 [30]) was over 50 µM, the Activity (HCT-116 [31]) was 1.25% and the IC50 [32] was over 50 µM. It also gave an Activity (HCT-116 [33]) of 24%.

From ChEMBL document CHEMBL3792386, “Design, Synthesis, and Biological Evaluation of Novel Selenium (Se-NSAID) Molecules as Anticancer Agents” (J Med Chem, 2016)
